In the EternaBench riboswitch data:

Assays:
MS2 coat protein [1] = assay: apparent Kd, MS2 coat protein; higher = weaker binding; RNA-MaP array
In short: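 On an Illumina sequencing chip, sequenced DNA templates served for transcription of the designed RNAs, which were then bound at room temperature by fluorescently labeled MS2 coat protein at 1.5 nM to 3 μM, with or without input ligand. Apparent Kd is the median of the fits to each cluster's binding curve. Only designs measured on at least 10 clusters were kept.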

MS2 coat protein [2] = assay: apparent Kd, MS2 coat protein; higher = weaker binding; RNA-MaP array; FMN 200 µM where present
In short: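 Each design was made on Illumina sequencing-chip clusters by stalled E. coli RNA polymerase and titrated with SNAP-549-labelled MS2 coat protein from 0.7 or 1.5 nM, doubling to 3 µM, in the absence and then the presence of constant ligand. The buffer was 100 mM Tris-HCl pH 7.5, 80 mM KCl, 4 mM MgCl2, BSA, DTT, yeast tRNA and Tween-20. The apparent Kd is the median of filtered per-cluster fits of binding curves, with green signal normalised to red-channel RNA signal and control-cluster median Fmax.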

[3] = designed as: ON switch for flavin mononucleotide, no ligand
[4] = ligand present: flavin mononucleotide, designed as: ON switch for flavin mononucleotide
[5] = designed as: OFF switch for flavin mononucleotide, no ligand
[6] = ligand present: flavin mononucleotide, designed as: OFF switch for flavin mononucleotide

Sequence | apparent Kd (MS2 coat protein [2]; [5]) [nM] | apparent Kd (MS2 coat protein [2]; [6]) [nM] | apparent Kd (MS2 coat protein [2]; [3]) [nM] | apparent Kd (MS2 coat protein [2]; [4]) [nM] | other results
UUUAGGUCAGAGAAGGGCCAUUCUACAUACUCGGCAGGAUAUCUAUUACCUGACAUGAGGAUCACCCAUGUGGUGAACCGACCA | – | – | – | – | apparent Kd (MS2 coat protein [1]; [3]): 199 nM; apparent Kd (MS2 coat protein [1]; [4]): 311 nM
CGGUGUGCAGAGGAUAUCGGCGUUUUCUCACAUCGAGAAGGCUGCACAUGAGGAUCACCCAUGUAUCUUUAGGA | – | – | – | – | apparent Kd (MS2 coat protein [1]; [5]): 58.6 nM; apparent Kd (MS2 coat protein [1]; [6]): 189 nM
CACAUUCCUUAGAAGGCUACGAAUUUAGCGCGUAGAGGAUAUAAGGGAUACAUGAGGAUCACCCAUGUGAUAUAUCUUCUGAAA | – | – | – | – | apparent Kd (MS2 coat protein [1]; [5]): 20.8 nM; apparent Kd (MS2 coat protein [1]; [6]): 24.1 nM
CAGCCGGCCUAGAAGGUCGAAAUCCAAAUCGUCGAAGGAUAUAGGUCCAGAAAACAAUUACAUGAGGAUCACCCAUGUAUCCUG | – | – | – | – | apparent Kd (MS2 coat protein [1]; [3]): 21.5 nM; apparent Kd (MS2 coat protein [1]; [4]): 14.2 nM
ACUCGGGGUUGAGGAUAUUCGACUCGAUCUCCACAUGAGGAUCACCCAUGUCAGGACUGACCGGUGAAGAAGGCAACCGUACAU | – | – | – | – | apparent Kd (MS2 coat protein [1]; [3]): 16.2 nM; apparent Kd (MS2 coat protein [1]; [4]): 5.67 nM
CGAUUACUGCAGAAGGGAGGGCCACAAAACAUGAGGAUCACCCAUGUAGAACUGAACGGGACUCCUCAGGAUAUGCGCCGAGAU | – | – | – | – | apparent Kd (MS2 coat protein [1]; [3]): 28.7 nM; apparent Kd (MS2 coat protein [1]; [4]): 11.8 nM
GGUCGUCUAGUUAGGAUAUCAUUAUUAGAUUAAAUUGAGAAGGAACAUGAGGAUCACCCAUGUCGACAACUAUC | – | – | – | – | apparent Kd (MS2 coat protein [1]; [5]): 7.13 nM; apparent Kd (MS2 coat protein [1]; [6]): 8.12 nM
AUAAUCCCUGUUCAGAGACAUGAGGAUCACCCAUGUUUAACGAGAAGGUGAGUGCGACGGCGUCUCAAGGAUAUCGACGUGACC | – | – | – | – | apparent Kd (MS2 coat protein [1]; [5]): 9.05 nM; apparent Kd (MS2 coat protein [1]; [6]): 10.4 nM
CUGGGCCAAUAGAAGGGCGGGAGCGCAGGUGAUCAAACCUAUUACAUGAGGAUCACCCAUGUAACGCAGGAUAUAUCGGUUUUA | – | – | – | – | apparent Kd (MS2 coat protein [1]; [5]): 25.4 nM; apparent Kd (MS2 coat protein [1]; [6]): 48 nM
CCAUAAGACGAGAAGGGCUGCCAACUAGGUAGAGCAGGAUAUCGUCUUACUCGUCAUGGCAAAACAUGAGGAUCACCCAUGUAU | – | – | – | – | apparent Kd (MS2 coat protein [1]; [5]): 8.16 nM; apparent Kd (MS2 coat protein [1]; [6]): 7.82 nM
GUGCACCGUGAGAAGGCAUAGCACGUGUCGCUGACAUGAGGAUCACCCAUGUGUUGUAAAGUGCAUGAGGAUAUCAGCCAUAGG | – | – | – | – | apparent Kd (MS2 coat protein [1]; [3]): 42.3 nM; apparent Kd (MS2 coat protein [1]; [4]): 10.4 nM
GCAACCCUGCAGAAGGGCGGGUGUACAUGAGGAUCACCCAUGUUAUCAGCAAAGUAGCUGGAUACGCAGGAUAUGCAGUCGAGU | – | – | – | – | apparent Kd (MS2 coat protein [1]; [3]): 164 nM; apparent Kd (MS2 coat protein [1]; [4]): 29.6 nM
CCCGUGCUGCGAGGAUAUGUGUAGGAUGUUUCCACAGAAGGCGCUGGAGACAUGAGGAUCACCCAUGUGAACCCACGUACGACA | – | – | – | – | apparent Kd (MS2 coat protein [1]; [3]): 24.9 nM; apparent Kd (MS2 coat protein [1]; [4]): 19.9 nM
AUACUGAGCGUAAAUUACCUUAACAUGAGGAUCACCCAUGUGGAGGAUAUUGACCUAGCAAAGCUCGAGAAGGCCACUGGGAUG | 17.5 | 18.1 | – | – | –
GUGACCCAUUAACAGUUACCACAUGAGGAUCACCCAUGUGCGAAGGAUAUAGACUGCUAUGCGUGCUAGAAGGUCGCGCGUGGC | 6.32 | 6.63 | – | – | –
CUUUUGUGAGGAUAUUCGUCAUAAGGUUGUAAACCUGUGACGAAGAAGGCACAUGAGGAUCACCCAUGUGUCCU | 15.7 | 26.4 | – | – | –
AGUAAGAUGCAGAAGGUGUUAGCUAGAGCUACGACAUGAGGAUCACCCAUGUACUAGAAACAGUACAAGGAUAUGCAUCUUACC | – | – | 18.9 | 6.52 | –
UUUCAGUUCACAUGAGGAUCACCCAUGUCGGUUCGCCCGGACAGAAGGCACCCAUGACAAUGCGGUGAGGAUAUGUCAACAAGG | – | – | 143 | 19.1 | –
UUAUGUUAUGUAGGAUAUCACUUUAAUUGAUUAAUAUAUGAAUAUAGAAUUUGAGAAGGACAUUUACAUGAGGAUCACCCAUGU | 12.3 | 8.5 | – | – | –
GGAUAGGACAGAGGAUAUACGUGCUAGAGAUACUAGCAAAAUUUCCUCACAUGAGGAUCACCCAUGUAGAAGGCUGUUCUAUCG | 14.6 | 473 | – | – | –
UGGUACUAGGUAGGAUAUGGGAAGAUACAUGAGGAUCACCCAUGUUUAAGAAUGCCGAGAGGCAACUAGAAGGCCCUAGUACCU | – | – | 652 | 78.9 | –
UUACAUACAAAGGUACAUGAGGAUCACCCAUGUUUAUUGGGAAGAAGGGUAACAGUAUUACAUAUAUAGGAUAUUUCACAAAUG | – | – | 90.6 | 69.8 | –
AAGCUGGUAGGAUAUACUAGGGCGAUUAAUACGCCGAUAGUACAUGAGGAUCACCCAUGUAGAAGGGCCAGAAA | 27.5 | 22.1 | – | – | –
GGGUACAUCCGAGGAUAUCAUGUAAAUACAUGAGGAUCACCCAUGUCGAUGGAGACAUCGGAGAUUGAGAAGGCCGAUGUACCG | – | – | 344 | 22.9 | –
UAUUAACACGAAGGAUAUGGUUACAUGAGGAUCACCCAUGUAUGUAUAUUGAUCUAGAUUUUUGACCAGAAGGUCGUGAGUAAA | 23.9 | 38.2 | – | – | –
AAGCGCUGUCAAGGAUAUCCGAAAAGAGAAUAAGGAGAAGGUGACAUGAGGAUCACCCAUGUGCACUGGGUGGACGCGCGCUCC | 549 | 196 | – | – | –
GAGAAGUCAGGAUAUGCUGCUCGUCACUUGCGUGAUGAGUAGCAGAAGGGACAUGAGGAUCACCCAUGUAAAGU | 51.7 | 74.8 | – | – | –

Sequence | apparent Kd (MS2 coat protein [2]; [5]) [nM] | apparent Kd (MS2 coat protein [2]; [6]) [nM] | apparent Kd (MS2 coat protein [2]; [3]) [nM] | apparent Kd (MS2 coat protein [2]; [4]) [nM] | other results
UAUAACCAAGGAUAUACAUGAGGAUCACCCAUGUAAUAUAGUAUAAUAUAUGUAAAAUGUAGAAGGUGGGAUGU | 32 | 34 | – | – | –
AAAUCGUCAGGAUAUGCUAGUAAAUGUUACAUUUCUUCAUAGCAGAAGGGACAUGAGGAUCACCCAUGUAAGUC | 33.7 | 45.6 | – | – | –
GCACGACAUGUAGGAUAUCGAGCGCCGGGCGCUCGAGAAGGACAUGAGGAUCACCCAUGUAUUCUGAGUGACCGAGGUCUGUGC | 72.9 | 594 | – | – | –
CGAGCUGCUGUGAGGAUAUGCCUGUGGGUGCGUGGGUAGAAGGCACAUGAGGAUCACCCAUGUCCUGCAGCUCG | 856 | 412 | – | – | –
GUGGUCAGACAUGAGGAUCACCCAUGUGGAAUAAAUAAGGAAAAGGAUAUCGAAUAUAGGAUAUACGAGAAGGUUUGGUUGGUG | – | – | 96.5 | 98.8 | –
AAUUAGGUCACAGGAUAUACUACUUCCAAUGCUGUAGAAGGGUGACACAUUCUUUGCUGACAUGAGGAUCACCCAUGUAACCAC | – | – | 231 | 41 | –
CUUAUAAUUGAAGGAUAUCUAUAUCCAACAUGAGGAUCACCCAUGUUGAGGAUCACCCAUGUAAAGGAGAAGGUUAAUUAUAAG | – | – | 104 | 22.7 | –
AGCAUGGUAGGAUAUACGGAGCAUUAGGGUUUGUUAUGUGGACAUGAGGAUCACCCAUGUAGAAGGGCCGUGCA | 38.6 | 60 | – | – | –
CCACGUCACAUCUACAUGAGGAUCACCCAUGUCAAAAGACAUGAGGAUAUGCAUCCUAAUUGGAUGCAGAAGGCAUGGACGUGG | – | – | 972 | 69.7 | –
UUGGACGUCGUAGGAUAUGUAGGAUAUUCGUACAUGAGGAUCACCCAUGUUGACAUGGAAGAAGGACAGAAGGACGAUGUCCAU | – | – | 12.2 | 4.55 | –
GUAAAUCAUGUAGGAUAUGCAUGGCGAAGCUACGCAGAAGGACAUGAGGAUCACCCAUGUUAUAGCUACCCAGUUCGGUGGCAA | 102 | 220 | – | – | –
GUCGUACAUGAGGAUCACCCAUGUGAGGAUAUGAGUGACUCAGUGAAAACUGAGUCACUCAGAAGGCGCAUGAU | 84.5 | 384 | – | – | –
UGGUACUAGGGAGGAUAUGGGAAGAUACAUGAGGAUCACCCAUGUUUAAGAAUGCAGAGAGGCAACUAGAAGGCCCUAGUACCU | – | – | 324 | 18.7 | –
ACUAGAUGAGGAUAUGCAUGUUUUCGUGUUCUUCUAGAUUAACAUGAGGAUCACCCAUGUAGAAGGCGUCAAUU | 41.5 | 132 | – | – | –
UUUUAGUCAGGAUAUACAUUUUUUUAUUUAUUUAUAAUAUUACAUGAGGAUCACCCAUGUAGAAGGGACAUUUU | 31.8 | 26.5 | – | – | –
GCAUACUAAGGAUAUACAUGAGGAUCACCCAUGUUGCCAAAUGGCAGCAUCACCUGGAGUAGAAGGUAGAUGUA | 35 | 33.3 | – | – | –
AUCAGCUCGUCAGGAUAUACGUCACUGCGUCAGCAGUGUGGUAAGAUCACAUGAGGAUCACCCAUGUAGAAGGGCCGAGCUGAU | 12.2 | 184 | – | – | –
CUAGAUAUGUAAGGAUAUAUAGUGGAAUACACUAUAGAAGGUAUGUGAUAACAUGAGGAUCACCCAUGUCAUUGGAUAUCUAGA | – | – | 67.5 | 60.3 | –
CUUCGUAUAGAGGAUAUAGGUUACUGCGGUAUCCUAGAAGGCUGUACAUGAGGAUCACCCAUGUACUUCAGAUC | 13.9 | 18.2 | – | – | –
GGUCUGAUAUGAGGAUAUGCUCAGGAAUACUGAGCAGAAGGCAUGUGAAAACAUGAGGAUCACCCAUGUAUGAUCUACAGACCA | – | – | 47 | 21.8 | –
UGAGCGACCACAGGAUAUACUUGGGAAGACCGAGUAGAAGGGUGGAAGAGCGUGCAGUGACAUGAGGAUCACCCAUGUGGUUGU | – | – | 122 | 82.2 | –
CCAUAGUACAAUUUAGAUCUACAUGAGGAUCACCCAUGUACUGAGGAUAUCAGCUCGAAUAGAGCUGAGAAGGCAGAAUUAAUU | – | – | 132 | 59.2 | –
CUCUUGUUAGGAUAUCAAACCGGCGGCGGAGCCGCCGGUAGUGAGAAGGGACAUGAGGAUCACCCAUGUAAGAA | 90.1 | 198 | – | – | –
GAUUUAGAGCAGGAUAUCAUAGAAUUGUAUGAAUGAGAAGGGCUCACAUGAGGAUCACCCAUGUGGUCCUAGAU | 21.7 | 132 | – | – | –
CAUUAACUACAAUUACAUGAGGAUCACCCAUGUUUUGGGAUGCAGGAUAUGUGGUAUAUUAAUUAACAGAAGGGCAAUAAUUUU | – | – | 41.5 | 36.7 | –
UAUGGUUAAGUCAGGAUAUGCUCGUAGAAGUCUAUGCAGAAGGGACAUGAGGAUCACCCAUGUAUGGUCGUGUU | 94.3 | 177 | – | – | –
